Calls of active or inactive are those of the source. The rule behind the calls is not given here.
Legend:
Mus musculus [1] = organism: Mus musculus; test: Toxicity in Swiss albino mouse assessed as change in gross behavior by rotarod test relative to control; type: organism-based; conditions: in vivo
Procedure, shortened: (§1)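 Male Swiss albino mice on the rota-rod, counting falls from the rotating rod at the doses used in passive avoidance. Compared with saline- and CMC-treated mice.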

Adenosine receptor A2a [2] = target: T1, Adenosine receptor A2a (Homo sapiens, UniProt P29274); test: Displacement of [3H]NECA from human adenosine A2A receptor expressed in CHO cells after 120 mins; type: cell-based
T1 sequence (P29274 whole entry): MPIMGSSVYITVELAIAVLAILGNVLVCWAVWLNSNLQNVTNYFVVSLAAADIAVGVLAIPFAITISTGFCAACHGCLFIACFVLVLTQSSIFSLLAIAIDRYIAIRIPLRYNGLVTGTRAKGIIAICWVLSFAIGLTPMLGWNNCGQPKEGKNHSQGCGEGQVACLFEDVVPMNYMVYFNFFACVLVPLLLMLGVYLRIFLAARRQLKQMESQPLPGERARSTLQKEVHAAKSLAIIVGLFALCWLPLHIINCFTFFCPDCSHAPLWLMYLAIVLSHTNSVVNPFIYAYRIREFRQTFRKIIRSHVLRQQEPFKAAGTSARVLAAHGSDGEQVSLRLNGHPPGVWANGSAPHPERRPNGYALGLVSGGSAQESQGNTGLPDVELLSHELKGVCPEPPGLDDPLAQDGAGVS

Mus musculus [3] = organism: Mus musculus; test: Toxicity in Swiss albino mouse assessed as change in motor coordination by measuring number of falls from the rotating rod by rotarod test relative to control; type: organism-based; conditions: in vivo; procedure, shortened: as §1
[4] = target: T2, Adenosine receptor A1 (Homo sapiens) (UniProt P30542); test: Displacement of [3H]DPCPX from human adenosine A1 receptor expressed in CHO cells at 10 uM after 120 mins; type: cell-based
T2 sequence (whole entry): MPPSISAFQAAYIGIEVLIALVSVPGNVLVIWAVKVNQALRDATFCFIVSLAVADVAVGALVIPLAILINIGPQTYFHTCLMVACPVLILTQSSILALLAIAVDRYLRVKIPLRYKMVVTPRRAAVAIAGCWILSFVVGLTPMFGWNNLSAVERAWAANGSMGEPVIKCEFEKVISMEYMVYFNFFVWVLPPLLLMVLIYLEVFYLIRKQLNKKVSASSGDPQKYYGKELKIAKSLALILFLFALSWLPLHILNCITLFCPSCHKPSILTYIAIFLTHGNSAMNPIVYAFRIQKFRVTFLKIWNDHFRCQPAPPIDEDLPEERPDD

[5] = target: T3, Adenosine receptor A3 (Homo sapiens) (UniProt P0DMS8); test: Displacement of [125I]AB-MECA from human adenosine A3 receptor expressed in CHO cells at 10 uM after 120 mins; type: cell-based
T3 sequence (whole entry): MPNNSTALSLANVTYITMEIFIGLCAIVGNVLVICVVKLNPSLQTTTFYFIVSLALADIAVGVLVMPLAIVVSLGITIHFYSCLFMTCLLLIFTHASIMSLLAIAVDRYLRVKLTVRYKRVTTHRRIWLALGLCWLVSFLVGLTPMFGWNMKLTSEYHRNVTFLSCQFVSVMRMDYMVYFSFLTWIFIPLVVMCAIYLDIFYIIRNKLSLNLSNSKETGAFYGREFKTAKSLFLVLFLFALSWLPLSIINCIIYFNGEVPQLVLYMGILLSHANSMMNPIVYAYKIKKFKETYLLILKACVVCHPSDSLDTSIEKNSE

Adenosine receptor A2a [6] = target: T1, Adenosine receptor A2a; test: Displacement of [3H]NECA from human adenosine A2A receptor expressed in CHO cells at 10 uM after 120 mins; type: cell-based
Adenosine receptor A1 [7] = target: T4, Adenosine receptor A1 (Homo sapiens, UniProt P30542); test: Displacement of [3H]DPCPX from human adenosine A1 receptor expressed in CHO cells after 120 mins; type: cell-based
T4 sequence (P30542 whole entry): T2 sequence (whole entry)

[8] = target: T2, Adenosine receptor A1 (Homo sapiens); test: Antagonist activity at human recombinant adenosine A1 receptor expressed in CHO cells assessed as inhibition of NECA-induced cAMP accumulation at 1 nM to 10 uM after 15 mins by liquid scintillation spectrometry; type: functional, cell-based
Procedure, shortened: (§2)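 Human A1-transfected CHO cells, preincubated 15 min at 37 °C with ADA (1 U/mL) and Ro20-1724 (20 μM). Cells received 1 μM forskolin plus 100 nM NECA, with or without compound (1 nM–10 μM), for 15 min. Stopped with 0.4 N HCl and neutralized with KOH. cAMP was measured by [3H]cAMP (2 nM) binding-protein competition, 150 min at 0 °C, with filtration and scintillation counting. Levels are % of forskolin (100%). Mean ± SEM of ≥3 experiments in duplicate.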

[9] = target: T5, Adenosine receptor A2b (Homo sapiens) (UniProt P29275); test: Agonist activity at human recombinant adenosine A2B receptor expressed in CHO cells assessed as cAMP accumulation at 10 uM after 15 mins by liquid scintillation spectrometry (reference value: 50%); type: functional, cell-based
T5 sequence (whole entry): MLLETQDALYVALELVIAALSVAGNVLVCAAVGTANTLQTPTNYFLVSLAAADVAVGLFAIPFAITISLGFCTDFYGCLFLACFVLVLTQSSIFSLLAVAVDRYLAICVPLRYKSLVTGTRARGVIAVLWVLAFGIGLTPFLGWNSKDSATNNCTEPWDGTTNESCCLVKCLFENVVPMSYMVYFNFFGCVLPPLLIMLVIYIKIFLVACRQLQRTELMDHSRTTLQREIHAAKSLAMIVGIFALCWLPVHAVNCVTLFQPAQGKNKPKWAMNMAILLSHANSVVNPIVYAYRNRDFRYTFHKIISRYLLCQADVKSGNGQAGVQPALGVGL
Procedure, shortened: (§3)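 CHO cells expressing human A2B receptor, plated about 30000 per well and used after 24 h. Preincubated 15 min at 37 °C in DMEM with ADA (1 U/mL) and Ro20-1724 (20 μM). Compound at 10 μM was tested alone or with an EC50 concentration of NECA determined the same day. cAMP was measured by [3H]cAMP competition with bovine adrenal binding protein. Output is % of cAMP production versus agonist maximal effect.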

[10] = target: T5, Adenosine receptor A2b (Homo sapiens); test: Antagonist activity at human recombinant adenosine A2B receptor expressed in CHO cells assessed as inhibition of NECA-induced cAMP accumulation at 10 uM after 15 mins by liquid scintillation spectrometry; type: functional, cell-based; set-up: scale not given: the % may be the effect or the level left; procedure, shortened: as §3
Adenosine receptor A1 [11] = target: T4, Adenosine receptor A1; test: Antagonist activity at human recombinant adenosine A1 receptor expressed in CHO cells assessed as inhibition of NECA-induced cAMP accumulation after 15 mins by liquid scintillation spectrometry; type: functional, cell-based; procedure, shortened: as §2
Adenosine receptor A3 = target: T6, Adenosine receptor A3 (Homo sapiens, UniProt P0DMS8); test: Displacement of [125I]AB-MECA from human adenosine A3 receptor expressed in CHO cells after 120 mins; type: cell-based
T6 sequence (P0DMS8 whole entry): T3 sequence (whole entry)

SMILES | Activity (Mus musculus [1]) | Ki (Adenosine receptor A2a [2]) | Activity (Mus musculus [3]) | inhibition [4] | inhibition [5] | inhibition (Adenosine receptor A2a [6]) | Ki (Adenosine receptor A1 [7]) | Activity [8] | Activity [9] | Activity [10] | IC50 (Adenosine receptor A1 [11]) | Ki (Adenosine receptor A3)
O=c1c2ncn3nc(-c4ccccc4)cc3c2c(-c2cccs2)nn1Cc1ccccc1 | Non-toxic | 0.051 µM | Non-toxic | 45% | 16% |  |  |  |  |  |  | 
Cc1nc2c(=O)n(Cc3ccccc3)nc(-c3ccc(Cl)cc3)c2c2cc(-c3ccccc3)nn12 | Non-toxic |  | Non-toxic | 24% | 25% | 28% |  |  |  |  |  | 
CCc1nc2c(=O)n(Cc3ccccc3)nc(C3CCCC3)c2c2cc(-c3ccccc3)nn12 | Non-toxic | 0.662 µM | Non-toxic |  | 43% |  | 0.0035 µM |  |  |  |  | 
O=c1c2ncn3nc(-c4ccccc4)cc3c2c(-c2ccc(Cl)cc2)nn1Cc1ccccc1 | Non-toxic |  | Non-toxic | 26% | 31% | 56% |  |  |  |  |  | 
Cc1nc2c(=S)n(Cc3ccccc3)nc(C3CCCC3)c2c2cc(-c3ccccc3)nn12 | Non-toxic |  | Non-toxic | 51% | 13% | 18% |  |  |  |  |  | 
CCc1nc2c(=O)n(Cc3ccccc3)nc(-c3cccs3)c2c2cc(-c3ccccc3)nn12 | Non-toxic |  | Non-toxic | 16% | 30% | 65% |  | inactive |  |  |  | 
Cc1nc2c(=O)n(Cc3ccccc3)nc(-c3cccs3)c2c2cc(-c3ccccc3)nn12 | Non-toxic | 2.6 µM | Non-toxic | 21% | 15% |  |  |  |  |  |  | 
O=c1c2ncn3nc(-c4ccccc4)cc3c2c(-c2cccnc2)nn1Cc1ccccc1 | Non-toxic |  | Non-toxic |  | 21% |  |  |  |  |  |  | 
Cc1nc2c(=O)n(Cc3ccccc3)nc(C3CCCCC3)c2c2cc(-c3ccccc3)nn12 | Non-toxic |  | Non-toxic |  | 35% | 7% | 0.0095 µM |  | 2.1% | 57.8% |  | 
Cc1nc2c(=S)n(Cc3ccccc3)nc(C3CCCCC3)c2c2cc(-c3ccccc3)nn12 | Non-toxic |  | Non-toxic | 33% | 30% | 0% |  |  |  |  |  | 
S=c1c2ncn3nc(-c4ccccc4)cc3c2c(C2CCCCC2)nn1Cc1ccccc1 | Non-toxic |  | Non-toxic |  | 31% | 8% | 0.0095 µM |  | 4.8% | 58.9% |  | 
Cc1nc2c(=O)n(Cc3ccccc3)nc(-c3ccsc3)c2c2cc(-c3ccccc3)nn12 | Non-toxic |  | Non-toxic | 8% | 37% | 57% |  |  |  |  |  | 
Cc1nc2c(=O)n(Cc3ccccc3)nc(C3CCCC3)c2c2cc(-c3ccccc3)nn12 | Non-toxic |  | Non-toxic |  | 41% | 53% | 0.0062 µM |  |  |  | 0.0051 µM | 
CCc1nc2c(=O)n(Cc3ccccc3)nc(-c3ccc(Cl)cc3)c2c2cc(-c3ccccc3)nn12 | Non-toxic |  | Non-toxic | 35% | 51% | 10% |  | inactive |  |  |  | 
CCc1nc2c(=S)n(Cc3ccccc3)nc(C3CCCCC3)c2c2cc(-c3ccccc3)nn12 | Non-toxic |  | Non-toxic |  | 42% | 0% |  |  |  |  |  | 
S=c1c2ncn3nc(-c4ccccc4)cc3c2c(C2CCCC2)nn1Cc1ccccc1 | Non-toxic |  | Non-toxic |  | 54% | 37% | 0.0129 µM |  |  |  |  | 
CCc1nc2c(=S)n(Cc3ccccc3)nc(C3CCCC3)c2c2cc(-c3ccccc3)nn12 | Non-toxic |  | Non-toxic |  | 24% | 35% | 0.0047 µM |  |  |  |  | 
O=c1c2ncn3nc(-c4ccccc4)cc3c2c(-c2ccsc2)nn1Cc1ccccc1 | Non-toxic | 0.0692 µM | Non-toxic | 26% | 24% |  |  |  |  |  |  | 
CCc1nc2c(=O)n(Cc3ccccc3)nc(C3CCCCC3)c2c2cc(-c3ccccc3)nn12 | Non-toxic |  | Non-toxic |  | 40% | 0% | 0.0152 µM |  |  |  |  | 
CCc1nc2c(=O)n(Cc3ccccc3)nc(-c3ccsc3)c2c2cc(-c3ccccc3)nn12 | Non-toxic |  | Non-toxic | 5% | 36% | 41% |  |  |  |  |  | 
O=c1c2ncn3nc(-c4ccccc4)cc3c2c(C2CCCCC2)nn1Cc1ccccc1 | Non-toxic |  | Non-toxic |  |  | 56% | 0.172 µM |  |  |  |  | 0.308 µM
O=c1c2ncn3nc(-c4ccccc4)cc3c2c(C2CCCC2)nn1Cc1ccccc1 | Non-toxic | 0.0755 µM | Non-toxic |  |  |  | 0.0323 µM |  |  |  |  | 0.064 µM
